Source: PMC10422108 (Journal of Pharmaceutical Analysis, 2023)

Key:
[1] = test system: Lewis lung cancer (LLC); assay: Antitumor activity in Lewis lung cancer; assay type: in vivo, C57BL/6J male mice; conditions: LLC mice; PTX 25 mg/kg; PTX-R 14.4, 28.8, 57.6 mg/kg; 11 day; versus control
[2] = test system: CTL1, OCT1 and OCT2 in LLC cells; assay: PTX-R uptake assay with transporter inhibitors; assay type: cell-based, mouse; conditions: 100 μmol/L HC-3, 60 μmol/L quinidine or 60 μmol/L cimetidine, 10 min
Outline: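 LLC cells seeded at 2 × 10^5 cells/mL, grown 48 h, PBS-washed. Preincubated 20 min with inhibitor or PBS, then 4.5 μmol/L test compound ± inhibitor for 10 min. Stopped by three cold PBS washes; lysed 30 min in cold MeOH/0.1% FA containing 100 ng/mL docetaxel internal standard. Extract dried, reconstituted in ACN:H2O 1:9, quantified by LC-MS/MS (MRM).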

SMILES: CC(=O)O[C@H]1C(=O)[C@@]2(C)[C@H]([C@H](OC(=O)c3ccccc3)[C@]3(O)C[C@H](OC(=O)[C@H](O)[C@@H](NC(=O)c4ccccc4)c4ccccc4)C(C)=C1C3(C)C)[C@]1(OC(C)=O)CO[C@@H]1C[C@@H]2O [PTX, paclitaxel]
- indices of the spleen and thymus [1]: notably reduced
- cellular uptake in presence of transporter inhibitors [2]: no influence on PTX transport
